Experimental data taken from PubChem BioAssay.
Calls of active or inactive are those of the source.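 How the source made its calls, unless noted: active means potentiation averaged over duplicate wells exceeding buffer-only control mean by more than 3 SD; inactive means the rest.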

Columns and labels:
[1] = thallium flux activation in parental CHO cells, counter-screen for KCNQ1 potentiator project (AID 493006;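 active means duplicate-averaged activation above buffer control mean plus 5 SD of those controls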;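 on activation: fluorescence ratio of max minus min over baseline after K+ and Tl+ depolarization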); conditions: parental CHO-K1 cells, FluxOR thallium flux, at 10 µM; stronger effect = higher value
Outline: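 Material: parental CHO-K1 cells, FluxOR dye-loaded; Also added: Potassium/thallium depolarization pulse; Schedule: overnight 37 °C plating, 90 min dye, 20 min dark compound; Signal: kinetic FluxOR fluorescence, 10 s baseline, 110 s after stimulus.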

[2] = biological target: Potassium voltage-gated channel subfamily KQT member 1 (Homo sapiens) (UniProt P51787); test: KCNQ1 potassium channel potentiators, confirmation, FluxOR thallium flux, CHO cells, duplicates (AID 493007); conditions: KCNQ1 cell line, FluxOR thallium flux fluorescence, at 10 µM; stronger effect = higher value, % of reference activator effect, buffer zero;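 on outcome: cells depolarized by a potassium plus thallium sulfate stimulus after compound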
Outline: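 System: KCNQ1-expressing CHO cell line; technique: kinetic thallium influx fluorescence with FluxOR dye, 10 s baseline, 110 s post-stimulus; timing: dye 90 min then compound 20 min, both at room temperature; controls: buffer-only wells as 0% and R-L3 activator as 100%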

[3] = biological target: Potassium voltage-gated channel subfamily KQT member 2 (Rattus norvegicus) (UniProt O88943); test: rat KCNQ2 channel potentiation, selectivity assay for KCNQ1 potentiator project, KCNQ2-CHO-K1 cells (AID 493009;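 active means mean duplicate potentiation above the buffer control mean plus 5 SD of buffer wells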;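 further: assay conditions were tuned for KCNQ1 rather than KCNQ2 modulators; signal is max minus min fluorescence divided by baseline after thallium stimulus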); conditions: FluxOR thallium flux fluorescence, at 10 µM; stronger effect = higher value, scaled: buffer 0, activator control 100
[4] = biological target: Potassium voltage-gated channel subfamily KQT member 1 (Homo sapiens) (UniProt P51787); test: KCNQ1 channel current potentiators, confirmation, orthogonal assay for KCNQ1 potentiator project, IonWorks patch clamp, KCNQ1-CHO cells (AID 493184;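 active means current rise at least 3 SD above the untreated control mean in each of two repeat wells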); conditions: automated patch clamp current, at 10 µM; stronger effect = higher value
Outline: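 Test system: KCNQ1-expressing CHO cells. Medium: pH 7.4 external bath. Probe or stimulus: voltage step from -90 mV holding to +40 mV, 2,000 ms. Compound: 10 µM final, single point. Detection: automated perforated-patch electrophysiology. Read-out: percent current increase versus pre-compound level. Repeats: two replicates.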

Potassium voltage-gated channel subfamily KQT member 1 (Homo sapiens), sequence (P51787 whole entry, looked up): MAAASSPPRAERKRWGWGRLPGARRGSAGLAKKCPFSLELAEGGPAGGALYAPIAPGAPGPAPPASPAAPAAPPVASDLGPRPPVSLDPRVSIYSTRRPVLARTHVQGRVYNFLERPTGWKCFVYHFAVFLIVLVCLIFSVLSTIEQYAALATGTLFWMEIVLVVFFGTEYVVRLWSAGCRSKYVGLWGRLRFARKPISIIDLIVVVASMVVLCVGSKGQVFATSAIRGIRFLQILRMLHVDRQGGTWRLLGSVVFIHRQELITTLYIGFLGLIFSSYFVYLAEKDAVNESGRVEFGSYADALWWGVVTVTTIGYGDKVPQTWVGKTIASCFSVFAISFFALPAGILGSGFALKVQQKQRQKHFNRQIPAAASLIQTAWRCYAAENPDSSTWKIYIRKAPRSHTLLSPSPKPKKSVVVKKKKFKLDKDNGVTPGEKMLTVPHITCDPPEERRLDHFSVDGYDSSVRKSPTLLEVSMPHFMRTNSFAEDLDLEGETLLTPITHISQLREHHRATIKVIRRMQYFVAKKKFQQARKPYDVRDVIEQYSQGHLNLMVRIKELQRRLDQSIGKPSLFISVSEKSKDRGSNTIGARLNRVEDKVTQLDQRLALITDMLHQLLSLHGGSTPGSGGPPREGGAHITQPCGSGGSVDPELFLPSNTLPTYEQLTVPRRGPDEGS
Potassium voltage-gated channel subfamily KQT member 2 (Rattus norvegicus), sequence (O88943 whole entry, looked up): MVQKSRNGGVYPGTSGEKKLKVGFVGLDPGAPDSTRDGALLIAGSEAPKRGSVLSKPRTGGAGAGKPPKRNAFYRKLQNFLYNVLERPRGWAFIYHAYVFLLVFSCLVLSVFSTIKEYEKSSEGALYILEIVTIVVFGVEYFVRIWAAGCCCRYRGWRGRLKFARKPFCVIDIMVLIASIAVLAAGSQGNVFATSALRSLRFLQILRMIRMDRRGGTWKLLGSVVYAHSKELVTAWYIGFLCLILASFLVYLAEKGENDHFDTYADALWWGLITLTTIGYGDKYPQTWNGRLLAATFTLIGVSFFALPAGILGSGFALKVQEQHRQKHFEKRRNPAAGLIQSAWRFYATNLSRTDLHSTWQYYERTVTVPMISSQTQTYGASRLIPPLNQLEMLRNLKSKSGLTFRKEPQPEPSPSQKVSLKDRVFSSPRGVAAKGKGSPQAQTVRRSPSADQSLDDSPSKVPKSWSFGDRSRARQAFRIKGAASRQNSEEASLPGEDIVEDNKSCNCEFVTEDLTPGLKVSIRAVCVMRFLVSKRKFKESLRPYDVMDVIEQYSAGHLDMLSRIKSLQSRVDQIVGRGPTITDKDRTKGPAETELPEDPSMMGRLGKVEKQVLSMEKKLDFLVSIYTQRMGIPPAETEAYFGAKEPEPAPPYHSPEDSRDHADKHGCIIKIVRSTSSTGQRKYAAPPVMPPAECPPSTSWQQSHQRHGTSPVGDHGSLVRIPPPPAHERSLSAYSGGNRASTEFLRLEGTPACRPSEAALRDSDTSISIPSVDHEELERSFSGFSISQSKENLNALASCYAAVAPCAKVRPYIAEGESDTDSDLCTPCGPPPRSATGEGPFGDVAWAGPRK

| Structure (SMILES) | outcome [1] | outcome [2] | outcome [3] | outcome [4] | potentiation [3] | activation [1] | potentiation [2] |
| --- | --- | --- | --- | --- | --- | --- | --- |
| CC1(C)N=C(N)NC(Nc2cccc(Br)c2)=N1 | inactive | inactive | inactive | inactive | – | – | – |
| Cc1csc(=O)n1CCC(=O)OCC(=O)NCc1ccc(F)cc1 | inactive | inactive | – | inactive | 186% (active) | – | – |
| O=C(NC(=S)N1CCc2ccccc21)c1ccco1 | – | – | – | inactive | 226% (active) | 198% (active) | 49.5% (active) |
| CCCCOC(=S)NC(=O)c1sc2ccccc2c1Cl | – | – | – | inactive | 365% (active) | 448% (active) | 206% (active) |
| Cc1ccc(C2=CSC3=NS(=O)(=O)CCN23)cc1 | inactive | inactive | inactive | inactive | – | – | – |
| COc1cccc(Oc2cnc(N)nc2-c2ccc(OC)cc2O)c1 | inactive | inactive | inactive | inactive | – | – | – |
| O=C(NC(=S)N(CCc1ccccc1)CCc1ccccc1)c1ccco1 | – | – | – | inactive | 560% (active) | 408% (active) | 364% (active) |
| S=c1nc(C2CCCCC2)[nH]c2ccccc12 | – | – | – | inactive | 160% (active) | 138% (active) | 22.5% (active) |
| CCCCCNC(=O)Cn1c(=O)c2c(ncn2CC(C)C)n(Cc2ccccc2)c1=O | inactive | inactive | inactive | inactive | – | – | – |
| COc1ccc2c(-c3ccccc3)cc(=S)[nH]c2c1 | – | – | – | inactive | 231% (active) | 210% (active) | 50.5% (active) |
| O=S(=O)(/C=C/c1ccccc1)n1cnc2ccccc21 | inactive | inactive | inactive | inactive | – | – | – |
| Nc1nonc1C(=O)NCCN=Cc1cc(Cc2ccccc2)cc(Br)c1O | inactive | inactive | inactive | inactive | – | – | – |
| O=C(O)c1ccc2c(c1)C(=O)N(Cc1ccccc1)C2=O | inactive | inactive | inactive | inactive | – | – | – |
| C=CCNC(=S)Nc1sc2c(c1C(=O)OCC)CC(C)(CC)OC2 (stereo not given) | – | – | – | inactive | 254% (active) | 318% (active) | 49.5% (active) |
| CCCn1nnnc1SCC(=O)c1ccc2c(c1)OCCO2 | inactive | inactive | inactive | inactive | – | – | – |
| C#CC1(NC(=O)NCCCC)CCCCC1 | inactive | inactive | inactive | inactive | – | – | – |
| CCc1ccc2[nH]c(C(=O)Nc3ccc(F)cc3Br)cc2c1 | inactive | inactive | inactive | inactive | – | – | – |
| CC1(C)CC[C@]2(C(=O)O)CC[C@]3(C)C(=CCC4[C@@]5(C)CC[C@H](O)C(C)(C)C5[C@H](O)C[C@]43C)[C@@H]2C1 (stereo not given in full) | – | – | – | inactive | 182% (active) | 184% (active) | 40.5% (active) |
| COCCCNC(=O)CC(NS(=O)(=O)c1ccc(F)cc1)c1ccc(OC)cc1 (stereo not given) | inactive | inactive | inactive | inactive | – | – | – |
| CCN(c1ccccc1)S(=O)(=O)c1ccc(OC)c(NC(=O)COc2ccc(C(C)=O)cc2)c1 | inactive | inactive | inactive | inactive | – | – | – |

| Structure (SMILES) | outcome [1] | outcome [2] | outcome [3] | outcome [4] | potentiation [3] | activation [1] | potentiation [2] |
| --- | --- | --- | --- | --- | --- | --- | --- |
| Cc1ccc(O)c(C(=O)CC(=O)c2ccccc2Cl)c1 | – | – | – | inactive | 144% (active) | 158% (active) | 72.5% (active) |
| COc1ccc(CCNC(=O)CC(=O)N/N=C/c2ccc(Br)cc2)cc1OC | inactive | inactive | inactive | inactive | – | – | – |
| Cc1ccc(C(=O)OCC(=O)N(C)c2ccccc2)cc1C | – | – | – | inactive | 405% (active) | 397% (active) | 252% (active) |
| Cc1cccc(-n2c(=S)[nH]c3sc4c(c3c2=O)CCc2ccccc2-4)c1 | – | – | – | inactive | 330% (active) | 240% (active) | 149% (active) |
| Cc1cccc(/C=C/C(=O)c2cc(Br)ccc(=O)c2O)c1 | – | – | – | inactive | 254% (active) | 170% (active) | 90% (active) |
| C/C(=N\NC(=O)C(C)Sc1ccccc1)c1ccc([N+](=O)[O-])cc1 (stereo not given) | inactive | inactive | inactive | inactive | – | – | – |
| COc1ccccc1C(=O)NNC(=O)C(=O)NC1CCCCC1 | – | – | – | inactive | 262% (active) | 262% (active) | 67.5% (active) |
| CN(C)CC(CCCCC(CN(C)C)C(=O)c1ccccc1)C(=O)c1ccccc1 (stereo not given) | inactive | inactive | inactive | inactive | – | – | – |
| CC(CCc1ccccc1)NC(=O)COc1cc(F)ccc1[N+](=O)[O-] (stereo not given) | inactive | inactive | inactive | inactive | – | – | – |
| CC(=O)Nc1ccc(NC(=O)c2cccc(C(=O)OC(C)C)n2)cc1 | inactive | inactive | inactive | inactive | – | – | – |
| C=CCn1c(SCc2ccc(C(=O)O)cc2)nc2sc(C)c(C)c2c1=O | – | – | – | inactive | 236% (active) | 216% (active) | 72.5% (active) |
| Cc1cccc(Nc2ccccc2C(=O)OCC(=O)N(C)C2CCS(=O)(=O)C2)c1C (stereo not given) | inactive | inactive | inactive | inactive | – | – | – |
| O=C(NC(=S)Nc1ccccc1)c1cccs1 | – | inactive | – | inactive | 142% (active) | 137% (active) | – |
| CCSc1nc(=S)cc(C)[nH]1 | – | – | – | inactive | 388% (active) | 340% (active) | 172% (active) |
| C=CCn1c(=S)[nH]c2scc(-c3cccs3)c2c1=O | – | – | – | inactive | 554% (active) | 620% (active) | 274% (active) |
| O=C(COC(=O)C1CCC(=O)N1)Nc1ccc(Oc2ccccc2)cc1 (stereo not given) | inactive | inactive | inactive | inactive | – | – | – |
| COc1ccc(-c2nc(CS(=O)CC(=O)NC3CCCC3)c(C)o2)cc1OC (stereo not given) | – | – | – | inactive | 244% (active) | 168% (active) | 85% (active) |
| CCc1ccc(NC(=O)C(=O)NNC(=O)c2cccc(OC)c2)cc1 | – | – | – | inactive | 339% (active) | 269% (active) | 124% (active) |
| CCc1nnc(NC(=O)CCC(=O)N2CCN(C3CCCCC3)CC2)s1 | inactive | inactive | inactive | inactive | – | – | – |
| O=C(NC(=S)N1CCCCCC1)c1ccc(Cl)cc1Cl | – | inactive | – | inactive | 158% (active) | 148% (active) | – |

| Structure (SMILES) | outcome [1] | outcome [2] | outcome [3] | outcome [4] | potentiation [3] | activation [1] | potentiation [2] |
| --- | --- | --- | --- | --- | --- | --- | --- |
| C=CCNC(=S)Nc1sc2c(c1C(=O)OCC)CC(C(C)C)OC2 (stereo not given) | – | – | – | inactive | 246% (active) | 268% (active) | 132% (active) |
| Cc1cccc(NC(=S)NC(=O)c2ccc(Br)o2)c1C | inactive | inactive | inactive | inactive | – | – | – |
| O=C(c1ccc(S(=O)(=O)N2CCCC2)cc1)N1CCN(c2cccc(Cl)c2)CC1 | inactive | inactive | inactive | inactive | – | – | – |
| COc1ccc2c(c1)cc(C)c1nnc(SCC(=O)N3CCN(C(=O)c4ccco4)CC3)n12 | inactive | inactive | inactive | inactive | – | – | – |
| CC(C)(C)NC(=O)C(=O)NNC(=O)c1cccc(F)c1 | – | – | – | inactive | 228% (active) | 201% (active) | 87.5% (active) |
| S=c1nn[nH]n1C12CC3CC(CC(C3)C1)C2 | – | – | – | inactive | 210% (active) | 206% (active) | 51.5% (active) |
| Cc1ccc(Cl)cc1N1CCN(C(=O)c2ccc(CN3CCOCC3)cc2)CC1 | inactive | inactive | inactive | inactive | – | – | – |
| CC(C)NC(=O)/C(=C/c1cn(-c2ccccc2)nc1-c1cccc([N+](=O)[O-])c1)NC(=O)c1ccccc1 | inactive | inactive | inactive | inactive | – | – | – |
| O=c1c2ccc(Cl)cc2nc(-c2ccc([N+](=O)[O-])cc2)n1O | – | – | – | inactive | 428% (active) | 345% (active) | 90.5% (active) |
| S=c1[nH]nc(-c2ccco2)n1/N=C/c1ccc(Cl)c(Cl)c1 | – | – | – | inactive | 145% (active) | 512% (active) | 290% (active) |
| O=C1c2cccc3cccc(c23)C(=O)C1(O)O | inactive | inactive | inactive | inactive | – | – | – |
| CCOc1ncccc1C(=O)OCc1ccc(C#N)cc1 | – | – | – | inactive | 392% (active) | 286% (active) | 114% (active) |
| Cc1cc(/C=N/NC(=O)CC#N)c(C)n1-c1ccc([N+](=O)[O-])cc1 | inactive | inactive | inactive | inactive | – | – | – |
| CC(C)c1ccc(NC(=O)C2CC(=O)N=C(N)S2)cc1 (stereo not given) | – | – | – | inactive | 227% (active) | 164% (active) | 41.5% (active) |
| Oc1ccc(N=Nc2ccc3c(c2)OCCO3)c2cccnc12 | – | – | – | inactive | 384% (active) | 261% (active) | 92.5% (active) |
| CCSc1nnc(NS(=O)(=O)c2ccc(OC)cc2)s1 | inactive | inactive | inactive | inactive | – | – | – |
| O=C(NC(=S)Nc1ccccc1Cl)c1csnn1 | – | – | – | inactive | 510% (active) | 450% (active) | 174% (active) |
| CC(C)[N+]1(C)[C@@H]2CC[C@H]1CC(OC(=O)C(CO)c1ccccc1)C2 (stereo not given in full) | inactive | inactive | inactive | inactive | – | – | – |
| C=CCn1c(O)c(N=NC(=S)Nc2ccccc2F)c2ccccc21 | – | – | – | inactive | 416% (active) | 352% (active) | 212% (active) |
| Cc1cccc(NC(=S)N/N=C(\c2ccccc2)C(C)C)c1 | inactive | – | – | inactive | 152% (active) | – | 32% (active) |
